Converted amounts (≈) assume the structure as drawn.
How the values were obtained:
[1] = system: Mus musculus; experiment: Blood level after oral administration in mice (50 mg/kg) was determined (area under the concentration-time curve recorded at 0.5, 1, 2, and 4 hour after dosing); format: ADME, organism-based; design: dose 50 mg/kg, time < 4 hr, route oral; conditions: in vivo
Summary of the method: (§1)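 Single oral dose of 50 mg/kg to mice. Blood taken from groups of six mice at 0.5, 1, 2 and 4 h after dosing. Serum levels measured by disk agar diffusion bioassay with Bacillus subtilis ATCC 6633 on Seed Agar, plates incubated 18 h at 37 °C, giving total activity in serum. AUC 0-4 h expressed as μg/mL […].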

[2] = system: Bacillus cereus; experiment: Minimum inhibitory concentration (MIC) preventing growth of Bacillus cereus; format: functional
[3] = system: Bacillus subtilis; experiment: Minimum inhibitory concentration (MIC) preventing growth of Bacillus subtilis; format: functional
[4] = system: Escherichia coli; experiment: Minimum inhibitory concentration (MIC)preventing growth of Escherichia coli; format: functional
[5] = system: Klebsiella pneumoniae; experiment: Minimum inhibitory concentration (MIC)preventing growth of Klebsiella pneumoniae; format: functional
[6] = system: Morganella morganii; experiment: Minimum inhibitory concentration (MIC) preventing growth of Morganella morganii; format: functional
[7] = system: Proteus vulgaris; experiment: Minimum inhibitory concentration (MIC) preventing growth of Proteus vulgaris; format: functional
[8] = system: Staphylococcus epidermidis; experiment: Minimum inhibitory concentration (MIC) preventing growth of Staphylococcus epidermidis; format: functional
[9] = system: Staphylococcus aureus; experiment: Minimum inhibitory concentration (MIC) preventing growth of […]; format: functional
[10] = system: Enterococcus faecalis; experiment: Minimum inhibitory concentration (MIC) preventing growth of Streptococcus faecalis ATCC 10541; format: functional
[11] = system: Enterobacter cloacae; experiment: Minimum inhibitory concentration (MIC)preventing growth of Enterobacter cloacae; format: functional
[12] = system: Pseudomonas aeruginosa; experiment: Minimum inhibitory concentration (MIC)preventing growth of Pseudomonas aeruginosa; format: functional
[13] = system: Mus musculus; experiment: Blood level after oral administration in mice (50 mg/kg) was determined by bioassay procedure and represent total activity present in the serum; format: ADME, organism-based; conditions: in vivo; summary of the method: as §1
[14] = system: Escherichia coli; experiment: Efficacy on systemic infections after oral administration in mice was determined against Escherichia coli HM-42; format: functional
Summary of the method: (§2)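 Mouse protection test using 4 groups of 10 mice. Mice were infected intraperitoneally with a bacterial suspension slightly above LD100. A single oral dose was given immediately after infection, with four doses, one per group, chosen from in vitro activity. Survival was scored after one week, and ED50 (total mg/kg protecting 50% of mice) was interpolated from group survival rates.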

[15] = system: Pseudomonas aeruginosa; experiment: Efficacy on systemic infections after oral administration in mice was determined against Pseudomonas aeruginosa HS-116; format: functional; summary of the method: as §2
[16] = system: Staphylococcus aureus; experiment: Efficacy on systemic infections after oral administration in mice was determined against […] HS-93; format: functional; summary of the method: as §2

SMILES	AUC [1]	MIC [2]	MIC [3]	MIC [4]	MIC [5]	MIC [6]	MIC [7]	MIC [8]	MIC [9]	MIC [10]	MIC [11]	MIC [12]	AUC [13]	ED50 [14]	ED50 [15]	ED50 [16]
CCNCC1CN(c2cc3c(cc2F)c(=O)c(C(=O)O)cn3C2CC2)C1	0 ng·h/mL	0.5 µg/mL (≈ 1.39 µM)	0.06 µg/mL (≈ 0.167 µM)	0.25 µg/mL (≈ 0.696 µM)	0.06 µg/mL (≈ 0.167 µM)	0.5 µg/mL (≈ 1.39 µM)	1 µg/mL (≈ 2.78 µM)	1 µg/mL (≈ 2.78 µM)	0.5 µg/mL (≈ 1.39 µM)	4 µg/mL (≈ 11.1 µM)	0.12 µg/mL (≈ 0.334 µM)	4 µg/mL (≈ 11.1 µM)				
CC1(N)CN(c2cc3c(cc2F)c(=O)c(C(=O)O)cn3C(C)(C)C)C1		0.25 µg/mL (≈ 0.72 µM)	0.06 µg/mL (≈ 0.173 µM)	0.12 µg/mL (≈ 0.345 µM)	0.12 µg/mL (≈ 0.345 µM)	0.25 µg/mL (≈ 0.72 µM)	0.25 µg/mL (≈ 0.72 µM)	0.12 µg/mL (≈ 0.345 µM)	0.25 µg/mL (≈ 0.72 µM)	0.5 µg/mL (≈ 1.44 µM)	0.25 µg/mL (≈ 0.72 µM)	2 µg/mL (≈ 5.76 µM)	5400 ng·h/mL			
CCNCC1CN(c2c(F)cc3c(=O)c(C(=O)O)cn(C4CC4)c3c2F)C1		0.5 µg/mL (≈ 1.32 µM)	0.06 µg/mL (≈ 0.159 µM)	0.25 µg/mL (≈ 0.662 µM)	0.06 µg/mL (≈ 0.159 µM)	0.25 µg/mL (≈ 0.662 µM)	1 µg/mL (≈ 2.65 µM)	0.25 µg/mL (≈ 0.662 µM)	0.5 µg/mL (≈ 1.32 µM)	0.5 µg/mL (≈ 1.32 µM)	0.25 µg/mL (≈ 0.662 µM)	4 µg/mL (≈ 10.6 µM)	14100 ng·h/mL			
CNC1CN(c2c(F)cc3c(=O)c(C(=O)O)cn(C4CC4)c3c2F)C1	32700 ng·h/mL	0.25 µg/mL (≈ 0.716 µM)	0.06 µg/mL (≈ 0.172 µM)	0.03 µg/mL (≈ 0.0859 µM)	0.03 µg/mL (≈ 0.0859 µM)	0.06 µg/mL (≈ 0.172 µM)	0.5 µg/mL (≈ 1.43 µM)	0.12 µg/mL (≈ 0.344 µM)	0.25 µg/mL (≈ 0.716 µM)	1 µg/mL (≈ 2.86 µM)	0.03 µg/mL (≈ 0.0859 µM)	0.5 µg/mL (≈ 1.43 µM)		1.5 mg/kg	28.5 mg/kg	10.6 mg/kg
NCC1CN(c2c(F)cc3c(=O)c(C(=O)O)cn(C4CC4)c3c2F)C1	1700 ng·h/mL	0.12 µg/mL (≈ 0.344 µM)	0.06 µg/mL (≈ 0.172 µM)	0.25 µg/mL (≈ 0.716 µM)	0.25 µg/mL (≈ 0.716 µM)	0.25 µg/mL (≈ 0.716 µM)	1 µg/mL (≈ 2.86 µM)	0.12 µg/mL (≈ 0.344 µM)	0.12 µg/mL (≈ 0.344 µM)	0.12 µg/mL (≈ 0.344 µM)	0.25 µg/mL (≈ 0.716 µM)	2 µg/mL (≈ 5.73 µM)				
NCC1CN(c2cc3c(cc2F)c(=O)c(C(=O)O)cn3C2CC2)C1	0 ng·h/mL	0.25 µg/mL (≈ 0.754 µM)	0.12 µg/mL (≈ 0.362 µM)	0.12 µg/mL (≈ 0.362 µM)	0.12 µg/mL (≈ 0.362 µM)	0.12 µg/mL (≈ 0.362 µM)	1 µg/mL (≈ 3.02 µM)	0.25 µg/mL (≈ 0.754 µM)	0.5 µg/mL (≈ 1.51 µM)	0.5 µg/mL (≈ 1.51 µM)	0.25 µg/mL (≈ 0.754 µM)	1 µg/mL (≈ 3.02 µM)				
CNC1CN(c2cc3c(cc2F)c(=O)c(C(=O)O)cn3C2CC2)C1	4200 ng·h/mL	0.12 µg/mL (≈ 0.362 µM)	0.03 µg/mL (≈ 0.0905 µM)	0.03 µg/mL (≈ 0.0905 µM)	0.03 µg/mL (≈ 0.0905 µM)	0.03 µg/mL (≈ 0.0905 µM)	0.25 µg/mL (≈ 0.754 µM)	0.12 µg/mL (≈ 0.362 µM)	0.25 µg/mL (≈ 0.754 µM)	1 µg/mL (≈ 3.02 µM)	0.03 µg/mL (≈ 0.0905 µM)	0.5 µg/mL (≈ 1.51 µM)		3.8 mg/kg	145 mg/kg	36.3 mg/kg
NC1CN(c2cc3c(cc2F)c(=O)c(C(=O)O)cn3C2CC2)C1	3000 ng·h/mL	0.12 µg/mL (≈ 0.378 µM)	0.03 µg/mL (≈ 0.0945 µM)	0.03 µg/mL (≈ 0.0945 µM)	0.03 µg/mL (≈ 0.0945 µM)	0.03 µg/mL (≈ 0.0945 µM)	0.12 µg/mL (≈ 0.378 µM)	0.12 µg/mL (≈ 0.378 µM)	0.25 µg/mL (≈ 0.788 µM)	0.5 µg/mL (≈ 1.58 µM)	0.03 µg/mL (≈ 0.0945 µM)	0.25 µg/mL (≈ 0.788 µM)		3.6 mg/kg	82.2 mg/kg	44 mg/kg
CCn1cc(C(=O)O)c(=O)c2cc(F)c(N3CC(C)(N)C3)c(F)c21		0.5 µg/mL (≈ 1.48 µM)	0.12 µg/mL (≈ 0.356 µM)	0.12 µg/mL (≈ 0.356 µM)	0.015 µg/mL (≈ 0.0445 µM)	0.12 µg/mL (≈ 0.356 µM)	1 µg/mL (≈ 2.96 µM)	0.5 µg/mL (≈ 1.48 µM)	0.5 µg/mL (≈ 1.48 µM)	2 µg/mL (≈ 5.93 µM)	0.12 µg/mL (≈ 0.356 µM)	2 µg/mL (≈ 5.93 µM)		4.1 mg/kg	57.3 mg/kg	8.2 mg/kg
NC1CN(c2c(F)cc3c(=O)c(C(=O)O)cn(C4CC4)c3c2F)C1	23000 ng·h/mL	0.12 µg/mL (≈ 0.358 µM)	0.03 µg/mL (≈ 0.0895 µM)	0.03 µg/mL (≈ 0.0895 µM)	0.03 µg/mL (≈ 0.0895 µM)	0.03 µg/mL (≈ 0.0895 µM)	0.12 µg/mL (≈ 0.358 µM)	0.12 µg/mL (≈ 0.358 µM)	0.12 µg/mL (≈ 0.358 µM)	0.25 µg/mL (≈ 0.746 µM)	0.06 µg/mL (≈ 0.179 µM)	0.5 µg/mL (≈ 1.49 µM)		2.4 mg/kg	141 mg/kg	16.2 mg/kg
CNC1(C)CN(c2c(F)cc3c(=O)c(C(=O)O)cn(C4CC4)c3c2F)C1	15800 ng·h/mL	0.5 µg/mL (≈ 1.38 µM)	0.12 µg/mL (≈ 0.33 µM)	0.12 µg/mL (≈ 0.33 µM)	0.12 µg/mL (≈ 0.33 µM)	0.12 µg/mL (≈ 0.33 µM)	1 µg/mL (≈ 2.75 µM)	0.5 µg/mL (≈ 1.38 µM)	0.5 µg/mL (≈ 1.38 µM)	1 µg/mL (≈ 2.75 µM)	0.12 µg/mL (≈ 0.33 µM)	2 µg/mL (≈ 5.5 µM)		1.4 mg/kg	27.2 mg/kg	15 mg/kg
